Each structure is given as a SMILES string. Activity calls are given as the source filed them. The calls are words filed in the database; no cut-off is given here.

Holding throughout (type): cell-based
Experiment [1] has as its target T1, Protein cereblon/E3 ubiquitin-protein ligase XIAP (Homo sapiens) (UniProt P98170+Q96SW2). The experiment in a line: PROTAC activity at CRBN/IAP in human MM1.S cells assessed as induction of XIAP degradation at 10 nM incubated for 16 hrs by western blot analysis. A general note: Immunoblotting shows a protein as a band on a membrane.
The target of experiment [2] is T2, Protein cereblon/Baculoviral IAP repeat-containing protein 2 (Homo sapiens) (UniProt Q13490+Q96SW2). The experiment can be described thus: PROTAC activity at CRBN/IAP in human MM1.S cells assessed as induction of cIAP1 degradation at 0.1 uM incubated for 3 hrs by western blot analysis. An outline of the steps: (§1)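 MM.1S cells treated with 0.1 μM compound for 3 h. Western blotting of lysates on PVDF with HRP/ECL detection.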

Experiment [3] addresses T1, Protein cereblon/E3 ubiquitin-protein ligase XIAP (Homo sapiens). The experiment in a line: PROTAC activity at CRBN/IAP in human MM1.S cells assessed as induction of XIAP degradation incubated for 16 hrs by western blot analysis. The following applies: dose 0.0001-1 µM. Put shortly: (§2)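 MM.1S cells treated 16 h at the stated concentration. Lysed, run on SDS-PAGE and transferred to PVDF. Probed with primary antibodies overnight at 4 °C, then HRP secondaries, with ECL detection. Band densitometry normalized to loading control and to DMSO-treated cells. Averages of at least three independent experiments.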

For experiment [4], the target named is T3, Protein cereblon/Baculoviral IAP repeat-containing protein 3 (Homo sapiens) (UniProt Q13489+Q96SW2). The experiment can be described thus: PROTAC activity at CRBN/IAP in human MM1.S cells assessed as induction of cIAP2 degradation pretreated for 1 hr with proteasome inhibitor, MG132 followed by incubation with drug for 3 hrs by western blot analysis.
Experiment [5] concerns the target T1, Protein cereblon/E3 ubiquitin-protein ligase XIAP (Homo sapiens). The experiment can be described thus: PROTAC activity at CRBN/IAP in human MM1.S cells assessed as induction of XIAP degradation at 0.1 uM by western blot analysis. The following applies: time 3-96 hrs, TDE = time-dependent effect.
For experiment [6] the target is unchanged. The experiment can be described thus: PROTAC activity at CRBN/IAP in human MM1.S cells assessed as induction of XIAP degradation pretreated for 1 hr with ubiquitin-activating inhibitor, MLN7243 followed by incubation with drug for 3 hrs by western blot analysis.
The target of experiment [7] is T2, Protein cereblon/Baculoviral IAP repeat-containing protein 2 (Homo sapiens). The experiment in a line: PROTAC activity at CRBN/IAP in human MM1.S cells assessed as induction of cIAP1 degradation at 100 nM incubated for 3 hrs by diaPASEF-based analysis. Put shortly: (§3)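 MM.1S cells exposed to DMSO or 0.1 μM compound for 3 h, then washed with PBS and snap-frozen. Lysed in 8 M urea/EPPS pH 8.5 buffer. 50 μg protein reduced, alkylated, precipitated, then digested with LysC and trypsin. Analysed by diaPASEF on timsTOF Pro2. Missing values imputed from a Gaussian distribution; log2 fold change versus DMSO with limma statistics.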

The target in experiment [8] is T3, Protein cereblon/Baculoviral IAP repeat-containing protein 3 (Homo sapiens). The experiment can be described thus: PROTAC activity at CRBN/IAP in human MM1.S cells assessed as induction of cIAP2 degradation incubated for 16 hrs by western blot analysis. Particulars: dose 0.0001-1 µM. Put shortly:
as §2

Experiment [9] has as its target T2, Protein cereblon/Baculoviral IAP repeat-containing protein 2 (Homo sapiens). The experiment can be described thus: PROTAC activity at CRBN/IAP in human MM1.S cells assessed as induction of cIAP1 degradation incubated for 16 hrs by western blot analysis. The following applies: dose 0.0001-1 µM. An outline of the steps: as §2
The target of experiment [10] is T3, Protein cereblon/Baculoviral IAP repeat-containing protein 3 (Homo sapiens). The experiment can be described thus: PROTAC activity at CRBN/IAP in human MM1.S cells assessed as induction of cIAP2 degradation pretreated for 1 hr with ubiquitin-activating inhibitor, MLN7243 followed by incubation with drug for 3 hrs by western blot analysis.
Experiment [11] deals with T2, Protein cereblon/Baculoviral IAP repeat-containing protein 2 (Homo sapiens). The experiment can be described thus: PROTAC activity at CRBN/IAP in human MM1.S cells assessed as induction of cIAP1 degradation pretreated for 1 hr with proteasome inhibitor, MG132 followed by incubation with drug for 3 hrs by western blot analysis.
Experiment [12] addresses T3, Protein cereblon/Baculoviral IAP repeat-containing protein 3 (Homo sapiens). The experiment can be described thus: PROTAC activity at CRBN/IAP in human MM1.S cells assessed as induction of cIAP2 degradation at 0.1 uM incubated for 3 hrs by western blot analysis. Put shortly:
as §1

The target in experiment [13] is T1, Protein cereblon/E3 ubiquitin-protein ligase XIAP (Homo sapiens). The experiment in a line: PROTAC activity at CRBN/IAP in human MM1.S cells assessed as induction of XIAP degradation pretreated for 1 hr with proteasome inhibitor, MG132 followed by incubation with drug for 3 hrs by western blot analysis.
The target is the same in experiment [14]. The experiment in a line: PROTAC activity at CRBN/IAP in human MM1.S cells assessed as induction of XIAP degradation at 0.1 uM incubated for 3 hrs by diaPASEF-based proteomics analysis. An outline of the steps: as §3
Experiment [15] deals with T3, Protein cereblon/Baculoviral IAP repeat-containing protein 3 (Homo sapiens). The experiment in a line: PROTAC activity at CRBN/IAP in human MM1.S cells assessed as induction of cIAP2 degradation at 0.1 uM by western blot analysis. The following applies: time 3-96 hrs, TDE = time-dependent effect. Put shortly: as §2
In experiment [16] the target is T2, Protein cereblon/Baculoviral IAP repeat-containing protein 2 (Homo sapiens). The experiment in a line: PROTAC activity at CRBN/IAP in human MM1.S cells assessed as induction of cIAP1 degradation pretreated for 1 hr with ubiquitin-activating inhibitor, MLN7243 followed by incubation with drug for 3 hrs by western blot analysis.
Experiment [17] shares this target. The experiment can be described thus: PROTAC activity at CRBN/IAP in human MM1.S cells assessed as induction of cIAP1 degradation at 0.1 uM by western blot analysis. The following applies: time 3-96 hrs, TDE = time-dependent effect. Put shortly:
as §2

In experiment [18] the target is Protein cereblon/Zinc finger protein Aiolos (Homo sapiens) (UniProt Q96SW2+Q9UKT9). The experiment in a line: PROTAC activity at CRBN/IKZF3 in human MM1.S cells assessed as induction of IKZF3 degradation at 1 uM incubated for 16 hrs by western blot analysis. An outline of the steps: as §2
In experiment [19] the target is T2, Protein cereblon/Baculoviral IAP repeat-containing protein 2 (Homo sapiens). The experiment in a line: PROTAC activity at CRBN/IAP in human MM1.S cells assessed as induction of cIAP1 degradation at 10 nM incubated for 16 hrs by western blot analysis. An outline of the steps: as §2
Experiment [20] concerns the target T1, Protein cereblon/E3 ubiquitin-protein ligase XIAP (Homo sapiens). The experiment can be described thus: PROTAC activity at CRBN/IAP in human MM1.S cells assessed as induction of XIAP degradation at 0.1 uM incubated for 3 hrs by western blot analysis. An outline of the steps:
as §1

T3 sequence (Q13489 whole entry, looked up): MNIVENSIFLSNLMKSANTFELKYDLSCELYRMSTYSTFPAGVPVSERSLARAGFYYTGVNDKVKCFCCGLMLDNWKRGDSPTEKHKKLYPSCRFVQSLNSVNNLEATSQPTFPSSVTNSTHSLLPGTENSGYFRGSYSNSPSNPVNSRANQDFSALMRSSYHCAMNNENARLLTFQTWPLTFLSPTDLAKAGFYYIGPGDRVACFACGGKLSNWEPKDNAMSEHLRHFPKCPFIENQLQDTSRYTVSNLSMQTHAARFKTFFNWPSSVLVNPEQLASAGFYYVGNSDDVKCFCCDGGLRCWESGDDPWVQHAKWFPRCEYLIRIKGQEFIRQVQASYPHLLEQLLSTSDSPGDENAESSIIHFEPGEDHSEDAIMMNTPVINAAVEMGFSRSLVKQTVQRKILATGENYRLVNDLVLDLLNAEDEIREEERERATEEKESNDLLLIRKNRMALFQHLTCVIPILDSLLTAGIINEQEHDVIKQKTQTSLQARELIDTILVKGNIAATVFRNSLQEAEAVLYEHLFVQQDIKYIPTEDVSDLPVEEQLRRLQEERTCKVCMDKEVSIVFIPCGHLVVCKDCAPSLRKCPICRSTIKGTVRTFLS
T3 sequence (Q96SW2 whole entry, looked up): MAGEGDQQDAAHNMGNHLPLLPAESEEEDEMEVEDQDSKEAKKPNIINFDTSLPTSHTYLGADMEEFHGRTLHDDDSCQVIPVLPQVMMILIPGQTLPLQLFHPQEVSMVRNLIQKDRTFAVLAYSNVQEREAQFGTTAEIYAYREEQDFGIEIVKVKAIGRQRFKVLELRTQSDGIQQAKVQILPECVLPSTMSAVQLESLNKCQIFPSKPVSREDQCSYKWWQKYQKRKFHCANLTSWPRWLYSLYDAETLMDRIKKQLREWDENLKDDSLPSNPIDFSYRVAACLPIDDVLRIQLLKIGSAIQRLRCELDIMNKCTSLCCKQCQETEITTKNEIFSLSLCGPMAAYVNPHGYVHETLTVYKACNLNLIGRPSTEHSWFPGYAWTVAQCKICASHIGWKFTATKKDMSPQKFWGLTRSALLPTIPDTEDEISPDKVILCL
T1 sequence (P98170 whole entry, looked up): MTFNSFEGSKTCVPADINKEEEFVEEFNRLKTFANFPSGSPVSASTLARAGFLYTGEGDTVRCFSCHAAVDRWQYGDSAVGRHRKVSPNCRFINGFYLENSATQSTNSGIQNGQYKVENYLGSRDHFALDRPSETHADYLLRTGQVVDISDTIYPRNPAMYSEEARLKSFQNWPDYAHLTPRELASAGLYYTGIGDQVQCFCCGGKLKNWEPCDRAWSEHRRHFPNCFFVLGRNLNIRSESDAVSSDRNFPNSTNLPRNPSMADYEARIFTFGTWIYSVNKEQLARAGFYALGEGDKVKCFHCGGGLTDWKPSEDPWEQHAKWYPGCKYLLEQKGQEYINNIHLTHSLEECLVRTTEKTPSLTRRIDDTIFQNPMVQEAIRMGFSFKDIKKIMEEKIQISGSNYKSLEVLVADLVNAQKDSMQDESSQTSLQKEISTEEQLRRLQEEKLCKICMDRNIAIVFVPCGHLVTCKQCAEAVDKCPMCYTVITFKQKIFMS
T1 sequence (Q96SW2 whole entry, looked up): as the sequence (Q96SW2 whole entry, looked up) above
T2 sequence (Q13490 whole entry, looked up): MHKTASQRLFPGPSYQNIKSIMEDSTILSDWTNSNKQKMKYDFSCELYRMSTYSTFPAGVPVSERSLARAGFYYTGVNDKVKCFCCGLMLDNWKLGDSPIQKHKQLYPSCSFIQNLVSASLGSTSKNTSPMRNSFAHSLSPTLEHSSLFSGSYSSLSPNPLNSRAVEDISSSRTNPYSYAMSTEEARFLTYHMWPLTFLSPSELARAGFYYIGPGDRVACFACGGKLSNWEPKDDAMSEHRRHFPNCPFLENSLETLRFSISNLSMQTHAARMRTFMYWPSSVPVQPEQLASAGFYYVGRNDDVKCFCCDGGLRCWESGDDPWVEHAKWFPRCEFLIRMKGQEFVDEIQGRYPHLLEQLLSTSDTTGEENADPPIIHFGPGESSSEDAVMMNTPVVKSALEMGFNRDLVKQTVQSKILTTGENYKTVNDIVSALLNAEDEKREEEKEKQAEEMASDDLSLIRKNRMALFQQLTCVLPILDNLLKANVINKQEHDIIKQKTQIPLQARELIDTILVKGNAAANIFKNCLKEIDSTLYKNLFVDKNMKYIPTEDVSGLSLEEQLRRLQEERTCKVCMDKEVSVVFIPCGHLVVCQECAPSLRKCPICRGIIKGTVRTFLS
T2 sequence (Q96SW2 whole entry, looked up): as the sequence (Q96SW2 whole entry, looked up) above
Sequence of Protein cereblon/Zinc finger protein Aiolos (Homo sapiens) (Q96SW2 whole entry, looked up): as above
Sequence of Protein cereblon/Zinc finger protein Aiolos (Homo sapiens) (Q9UKT9 whole entry, looked up): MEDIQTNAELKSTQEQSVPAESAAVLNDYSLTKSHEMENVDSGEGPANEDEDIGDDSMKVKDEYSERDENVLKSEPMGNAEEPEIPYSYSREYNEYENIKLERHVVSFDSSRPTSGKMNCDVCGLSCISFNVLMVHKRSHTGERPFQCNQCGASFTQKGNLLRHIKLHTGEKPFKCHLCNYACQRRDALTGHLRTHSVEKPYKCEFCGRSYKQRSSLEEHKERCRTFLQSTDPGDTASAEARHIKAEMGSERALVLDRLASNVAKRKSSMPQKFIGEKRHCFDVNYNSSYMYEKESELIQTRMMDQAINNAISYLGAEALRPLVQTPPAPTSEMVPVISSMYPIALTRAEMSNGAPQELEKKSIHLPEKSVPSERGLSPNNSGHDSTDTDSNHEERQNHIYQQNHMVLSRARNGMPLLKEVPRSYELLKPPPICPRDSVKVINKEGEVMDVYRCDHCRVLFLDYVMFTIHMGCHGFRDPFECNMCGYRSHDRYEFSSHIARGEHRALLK

`CN[C@@H](C)C(=O)N[C@H](C(=O)N1C[C@@H](Oc2cccc(OCCOCCCCCCOCCCCCCNc3cccc4c3C(=O)N(C3CCC(=O)NC3=O)C4=O)c2)C[C@H]1C(=O)N[C@@H]1CCCc2ccccc21)C1CCCCC1` (stereo not given in full): the Activity was 100% in experiment [1]; 100% in experiment [2]; “Dose-Dependent Effect” in [3]; “Tde” in experiment [5]; “Dose-Dependent Effect” in [8]; “Dose-Dependent Effect” in experiment [9]. The Activity is 100% in [12]; “Tde” in [15]; “Tde” in experiment [17]; 100% in [19]; 100% in experiment [20]. For the same molecule, the result in experiment [4], in [6], in experiment [10], in experiment [11], in experiment [13] and in [16] was inactive. The result in experiment [7], in experiment [14] and in [18] was Active.

For the origin of these results see ChEMBL document CHEMBL5338733, “Heterobifunctional Ligase Recruiters Enable pan-Degradation of Inhibitor of Apoptosis Proteins” (J Med Chem, 2023).
